# Bioassay records from PubChem.
# MC4R antagonist = blocks human MC4R cAMP signaling | AID 540295 | P32245 | MC4R-expressing cells, MTII-stimulated cAMP, LANCE TR-FRET | inhibition, % at 6.5 µM | 360,000 compounds, 0.48% hits;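 active = inhibition above its plate's cutoff, the mean of tested wells on that plate plus 3 SD, cut at about 29% in these data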;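 note: 0% = Melanotan II alone and 100% = Melanotan II plus saturating MCL0020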
# Target sequence (P32245 whole entry, looked up): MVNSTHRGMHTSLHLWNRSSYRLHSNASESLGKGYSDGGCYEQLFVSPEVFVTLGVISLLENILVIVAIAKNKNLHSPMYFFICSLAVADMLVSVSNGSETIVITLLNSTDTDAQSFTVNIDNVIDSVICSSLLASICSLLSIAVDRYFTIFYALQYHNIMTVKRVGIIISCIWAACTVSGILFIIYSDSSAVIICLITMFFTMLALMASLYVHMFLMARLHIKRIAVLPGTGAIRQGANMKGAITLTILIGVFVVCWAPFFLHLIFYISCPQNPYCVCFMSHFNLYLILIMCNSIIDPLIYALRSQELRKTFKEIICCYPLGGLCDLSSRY
#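 Material: human MC4R-expressing U2OS cells. Probe or stimulus: Melanotan II challenge. Dosing: 6.5 µM single dose. Times: 30-min compound, 1-h challenge, 1-h detection, room temperature. Technique: TR-FRET with Eu-cAMP and labeled anti-cAMP, 671 nm. Replication: singlicate.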
# A1 inh = inhibitors of the anti-apoptotic protein A1, read as caspase activation; MEF A1-2A-BIM cells, Caspase-Glo 3/7 luminescence, 3 h; percent of clofoctol response, vehicle zero; caspase activation, % (test concentration not listed); 330,000 compounds, 0.066% hits; AID 2462;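 active = over half of replicate activation scores above 10%, or exactly half above 10 with the replicate mean above 10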
# MC4R ag barr = activates human MC4R beta-arrestin recruitment | P32245 | 360,000 compounds, 0.98% hits | U2OS MC4R beta-arrestin complementation, luminescence; percent of melanotan II response, DMSO zero | AID 540308 | activation, % at 8.9 µM;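 active = activation above a per-plate cutoff, the mean activation of sample wells on that plate plus 3 SD, cut at about 8% in these data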
# sPLA2-III inh = Blocks human group III sPLA2 activity; QFRET BODIPY PC-A2 liposome hydrolysis, fluorescence; 370,000 compounds, 0.56% hits; inhibition, % at 12.2 µM;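 active = inhibition above mean plus 3 SD of compounds lying within the high and low control bounds, cut at about 19% in these data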;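 note: 0% = median of test compound wells and 100% = no enzyme DMSO wells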
# Granule exo inh = blocks lytic granule exocytosis. 360,000 compounds, 0.66% hits. TALL-104 LAMP-1 surface exposure, flow cytometry; cells stimulated with thapsigargin and PMA. inhibition, % at 10 µM. AID 651702;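 active = inhibition above about 55%, limit read from the data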
# NTR1 agonist = activates human neurotensin receptor 1; NTR1-U2OS beta-arrestin-GFP spot imaging, agonist mode; activation, % at 20 µM; 330,000 compounds, 0.17% hits;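 active = activation at or above 40% of the spot to cytoplasm intensity ratio, with at least 20 cells analyzed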;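 note: 0% = DMSO without peptide and 100% = 100 nM NTR1 peptide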
# U2OS cAMP counter = nonselective cAMP signaling inhibitor, MC4R antagonist counter-screen; shares compounds with MC4R antagonist; parental U2OS, forskolin cAMP, LANCE TR-FRET; inhibition, % at 6.5 µM; 1,600 compounds, 26% hits;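 active = mean inhibition over triplicates above the low-control well mean plus 3 SD, set per campaign, cut at about 13% in these data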;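 note: signal is single emission at 671 nm which falls as cellular cAMP rises; 0% = forskolin-stimulated wells and 100% = buffer without forskolin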
# MC4R antag conf = human MC4R cAMP antagonism confirmation; MC4R-expressing cells, MTII-stimulated cAMP, TR-FRET; 1,600 compounds, 27% hits; shares compounds with MC4R antagonist; inhibition, % at 6.5 µM; in the data active = inhibition above about 29%;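 note: 0% = agonist stimulated wells alone and 100% = agonist stimulated wells plus saturating reference antagonist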
# An asterisk follows results filed as active; x = no result shown. Only some compounds are listed: those with a hit (about 2.5% of all), similar ones and a draw of the others.
SMILES,MC4R antagonist,A1 inh,MC4R ag barr,sPLA2-III inh,Granule exo inh,NTR1 agonist,U2OS cAMP counter,MC4R antag conf
Cc1cc(OC[C@@H](O)CN2CCC(C(O)(c3ccccc3)c3ccccc3)CC2)ccc1Br,x,x,x,-14,x,x,x,x
CC(C)c1cc(C(C)C)c(S(=O)(=O)NCC(=O)N2CCN(c3ncccn3)CC2)c(C(C)C)c1,x,x,x,-3,x,x,x,x
CSc1cccc(NC(=O)NCc2cccc(CNC(=O)Nc3cccc(SC)c3)c2)c1,12,x,-3,-11,0,5,x,x
CNc1nc(N/N=C/c2cc([N+](=O)[O-])ccc2F)nc(Nc2ccccc2)n1,47*,x,-1,-2,-2,x,19*,62*
Cc1ccc(C(=O)N2CCC3(CC2)Oc2ccc(Cl)cc2C(=O)C32CC(c3cccnc3)=NO2)s1 (stereo not given),5,1,1,-11,-2,-4,x,x
CC(=O)N1CCN(c2ccc(NC(=S)NC(=O)c3ccc(C)c([N+](=O)[O-])c3)cc2)CC1,7,1,-2,8,12,1,x,x
CC1=CC(=O)C(C(C)C)=C/C1=N\OS(=O)(=O)c1ccc(F)cc1,x,x,x,3,x,x,x,x
NNC(=O)CNC(=O)C12CC3CC(CC(C3)C1)C2,29*,1,3,0,-4,-2,-5,-16
CCCC(=O)NC1=C(Cl)C(=O)c2ccccc2C1=O,93*,x,-1,3,33,x,78*,106*
CC(C)CNC(=O)COC(=O)c1c2c(nc3ccccc13)/C(=C\c1cccs1)CC2,29*,x,3,-8,-6,x,3,0
CCOCCCNC(=O)c1cc(-c2ccc(Br)s2)nc2ccccc12,37*,0,-1,-4,-2,-1,33*,63*
COc1ccc(Cn2c(O)c(C=Nc3ccc(O)cc3)c3ccccc3c2=O)cc1,21,1,-1,0,1,34,x,x
Cc1ccccc1NC(=S)N(CCN1CCCCC1)Cc1ccco1,31*,0,3,6,-3,0,1,-6
CC(=O)Nc1ccc(OCC(O)Cn2c(CO)nc3ccccc32)cc1 (stereo not given),32*,-1,0,-4,-3,1,0,8
COC(=O)[C@H](CC(C)C)NC(=O)N1CCC(C)CC1,33*,0,-1,2,2,-1,5,4
CCS(=O)(=O)c1ncc(Cl)c(C(=O)Nc2ccc(S(=O)(=O)N3CCC(C)CC3)cc2)n1,56*,42*,-3,-29,22,28,9,39*
COc1ccc(S(=O)(=O)N(C)C)cc1NC(=O)COC(=O)c1nn(C)c(=O)c2ccccc12,34*,0,1,0,-1,-1,6,13
CC(C)CCn1nc(C(=O)Nc2nc3c(s2)CCCC3)c2ccccc2c1=O,33*,0,4,11,1,6,-1,14
COc1ccc(C(=O)NNC(=S)NC(=O)c2ccc(Cl)cc2)cc1,x,0,x,6,x,4,x,x
CC(C)(C)c1ccc2c(c1)OC(C(=O)N/N=C\c1ccc(-c3cccc(C(=O)O)c3)o1)CO2 (stereo not given),29*,1,0,-15,12,3,-4,-11
CC12CCCCC1C(C(N)=O)C(=O)O2 (stereo not given),5,x,0,-7,-6,x,x,x
O=C(COC(=O)c1c[nH]c2ccccc12)NC1CCCC1,-2,1,0,1,11,0,x,x
C[C@@H]1CN(Cc2nc(Cc3ccccc3F)no2)C[C@H](C)O1,33*,0,1,0,-1,0,-3,-13
N#Cc1cccc(C(c2nnnn2CCc2ccccc2)N2CCN(C3CCCCC3)CC2)c1 (stereo not given),29*,1,2,-13,-3,1,3,3
COc1ccc(-c2cc(-c3ccccc3)c(C#N)c(S(C)(=O)=O)n2)cc1,30*,-1,0,6,2,11,17*,48*
